Active and inactive are the calls of the source. No cut-off for these calls is given here.
Key:
[1] = target: 4-aminobutyrate aminotransferase, mitochondrial (Homo sapiens) (UniProt P80404); test: Inhibition of GABA-transaminase at 10 uM
Outline: (§1)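 In vitro screen: GABASE incubated with compound in incubation buffer, with GABA-T activity read by a modified colorimetric method.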

[2] = target: 4-aminobutyrate aminotransferase, mitochondrial (Homo sapiens) (UniProt P80404); test: Inhibition of GABA-transaminase at 100 uM; outline: as §1
[3] = target: T1, Amine oxidase [flavin-containing] A (Rattus norvegicus, UniProt P21396); test: Inhibition of rat brain monoamine oxidase A
T1 sequence (P21396 whole entry): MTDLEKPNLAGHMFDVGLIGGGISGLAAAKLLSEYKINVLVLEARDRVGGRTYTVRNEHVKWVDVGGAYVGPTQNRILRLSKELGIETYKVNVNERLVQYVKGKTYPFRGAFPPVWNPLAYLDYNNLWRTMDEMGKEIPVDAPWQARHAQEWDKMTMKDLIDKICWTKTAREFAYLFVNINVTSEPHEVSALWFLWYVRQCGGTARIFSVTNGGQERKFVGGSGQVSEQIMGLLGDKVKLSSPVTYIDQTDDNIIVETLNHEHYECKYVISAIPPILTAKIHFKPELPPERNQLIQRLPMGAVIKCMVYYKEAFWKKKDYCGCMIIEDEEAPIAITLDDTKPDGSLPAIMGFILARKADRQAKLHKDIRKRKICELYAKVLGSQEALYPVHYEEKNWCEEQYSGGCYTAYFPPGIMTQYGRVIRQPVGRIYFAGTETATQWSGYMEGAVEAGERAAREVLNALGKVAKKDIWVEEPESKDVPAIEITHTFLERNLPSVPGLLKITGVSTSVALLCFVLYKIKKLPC

Rattus norvegicus [4] = test: Ex vivo inhibition of monoamine oxidase B in Sprague-Dawley rat whole brain at 30 mg/kg, ip; format: functional; set-up: dose 30 mg/kg
Outline: (§2)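 Male Sprague–Dawley rats (~300 g) dosed i.p. in corn oil, killed at 3, 6 or 12 h; whole-brain water homogenate diluted in 0.2 M potassium phosphate pH 7.4. Activity as % of vehicle control; N = 3–6 per group.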

Rattus norvegicus [5] = test: Ex vivo inhibition of monoamine oxidase A in Sprague-Dawley rat whole brain at 30 mg/kg, ip; format: functional; set-up: dose 30 mg/kg; outline: as §2
Rattus norvegicus [6] = test: Ex vivo inhibition of GABA-transaminase in Sprague-Dawley rat whole brain at 30 mg/kg, ip after 6 hrs relative to control; format: functional; conditions: route intraperitoneal
Outline: (§3)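 Male Sprague–Dawley rats (~300 g) dosed i.p. in corn oil, killed 3, 6 or 12 h later; whole-brain homogenate (5 volumes ice-cold water). GABA-T measured radiochemically: homogenate incubated with radiolabeled GABA in buffer containing pyridoxal phosphate, products isolated with tri-n-octylamine liquid anion exchanger, scintillation counting. Activity as % of vehicle control; N = 4–5 per group.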

Rattus norvegicus [7] = test: Ex vivo inhibition of GABA-transaminase in Sprague-Dawley rat whole brain at 30 mg/kg, ip after 3 hrs relative to control; format: functional; conditions: route intraperitoneal; outline: as §3
Rattus norvegicus [8] = test: Ex vivo inhibition of GABA-transaminase in Sprague-Dawley rat whole brain at 30 mg/kg, ip after 12 hrs relative to control; format: functional; conditions: route intraperitoneal; outline: as §3
Rattus norvegicus [9] = test: Ex vivo increase in brain GABA level in Sprague-Dawley rat whole brain at 30 mg/kg, ip after 3 hrs relative to control; format: functional; conditions: route intraperitoneal
Outline: (§4)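 Male Sprague–Dawley rats (~300 g) given drug i.p. in corn oil vehicle, killed by decapitation at 3, 6 or 12 h; brains flash-frozen, homogenized in 5 volumes ice-cold water. Homogenate deproteinized in ice-cold methanol, centrifuged, OPA/isobutyryl-L-cysteine derivatized; HPLC with fluorescence detection, C18 column at 30 °C. Expressed as % of vehicle control; N = 3–5 per group.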

Rattus norvegicus [10] = test: Ex vivo increase in brain alanine level in Sprague-Dawley rat whole brain at 30 mg/kg, ip after 3 hrs relative to control; format: functional; conditions: route intraperitoneal; outline: as §4
Rattus norvegicus [11] = test: Ex vivo increase in brain glycine level in Sprague-Dawley rat whole brain at 38.5 mg/kg, ip after 3 hrs relative to control; format: functional; set-up: dose 38.5 mg/kg
Outline: (§5)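 Male rats (~300 g) dosed i.p. in corn oil vehicle, killed by decapitation 3, 6 or 12 h later. Whole brains were flash-frozen, homogenized in 5 volumes ice-cold water, extracted with ice-cold methanol and centrifuged. Amino acids were derivatized with OPA/isobutyryl-L-cysteine and measured by HPLC-fluorescence on a C18 column at 30 °C. Values are % of vehicle control, N = 3–5 per group.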

Rattus norvegicus [12] = test: Ex vivo increase in brain glycine level in Sprague-Dawley rat whole brain at 38.5 mg/kg, ip after 6 hrs relative to control; format: functional; conditions: route intraperitoneal; outline: as §5

Sequence of 4-aminobutyrate aminotransferase, mitochondrial (Homo sapiens) (P80404 whole entry): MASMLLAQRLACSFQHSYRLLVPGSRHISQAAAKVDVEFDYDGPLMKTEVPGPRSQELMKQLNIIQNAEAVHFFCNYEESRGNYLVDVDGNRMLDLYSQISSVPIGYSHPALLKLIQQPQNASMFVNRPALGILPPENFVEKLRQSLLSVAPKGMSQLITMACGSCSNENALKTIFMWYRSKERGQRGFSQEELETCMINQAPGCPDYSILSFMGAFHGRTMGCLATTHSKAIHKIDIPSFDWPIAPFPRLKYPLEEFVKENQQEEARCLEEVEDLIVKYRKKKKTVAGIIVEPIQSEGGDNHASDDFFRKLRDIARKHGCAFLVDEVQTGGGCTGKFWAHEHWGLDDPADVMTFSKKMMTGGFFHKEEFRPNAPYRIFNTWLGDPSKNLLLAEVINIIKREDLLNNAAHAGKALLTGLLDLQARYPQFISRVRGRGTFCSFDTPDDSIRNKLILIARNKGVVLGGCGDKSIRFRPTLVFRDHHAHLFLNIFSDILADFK

| SMILES | Activity [1] | Activity [2] | also measured |
| --- | --- | --- | --- |
| C#CCN(CC#C)/N=C/Cc1ccc(C)cc1 | inactive | inactive |  |
| C#CCN(CC#C)/N=C/Cc1ccccc1C(F)(F)F | inactive | inactive |  |
| C#CCN(CC#C)/N=C/Cc1ccc(F)cc1 | inactive | inactive |  |
| C#CCN(CC#C)/N=C/Cc1ccc(Cl)cc1 | inactive | inactive |  |
| C#CCN(CC#C)/N=C/Cc1cccc(C(F)(F)F)c1 | inactive | inactive |  |
| C#CCN(CC#C)/N=C/Cc1ccccc1Cl | inactive | inactive |  |
| C#CCN(CC#C)/N=C/Cc1cccc(Cl)c1 | inactive | inactive |  |
| C#CCN(CC#C)/N=C/Cc1ccccc1C | inactive | inactive |  |
| NNCCc1ccccc1 [PHENELZINE] |  |  | inhibition (INH) [3]: > 95% |
| C#CCN(CC#C)/N=C/Cc1ccccc1F | inactive | inactive |  |
| C#CCN(CC#C)/N=C/Cc1ccc(OC)cc1 | inactive | inactive |  |
| N/N=C\Cc1ccccc1 |  |  | Activity (Rattus norvegicus [4]): inactive; Activity (Rattus norvegicus [5]): inactive; inhibition [1]: 10%; inhibition in vivo at 30 mg/kg (Rattus norvegicus [6]): 66%; inhibition in vivo at 30 mg/kg (Rattus norvegicus [7]): 66%; inhibition in vivo at 30 mg/kg (Rattus norvegicus [8]): 70%; Activity (Rattus norvegicus [9]): 418%; Activity (Rattus norvegicus [10]): 489% |
| C#CCN(CC#C)/N=C/Cc1cccc(F)c1 | inactive | inactive |  |
| C#CCN(CC#C)/N=C/Cc1ccccc1OC | inactive | inactive |  |
| C#CCN(CC#C)/N=C/Cc1cccc(OC)c1 | inactive | inactive |  |
| C#CCN(CC#C)/N=C/Cc1cccc(C)c1 | inactive | inactive |  |

More lines, main results first:

| Activity [1] | Activity [2] | SMILES | also measured |
| --- | --- | --- | --- |
| inactive | inactive | C#CCN/N=C/Cc1cccc(Cl)c1 |  |
| inactive | inactive | C#CCN/N=C/Cc1ccc(C(F)(F)F)cc1 |  |
| inactive | inactive | C#CCN/N=C/Cc1ccc(Cl)cc1 |  |
| inactive | inactive | C#CCN(CC#C)/N=C/Cc1ccc(C(F)(F)F)cc1 |  |
| inactive | inactive | C#CCN/N=C/Cc1ccccc1Cl |  |
| inactive | inactive | C#CCN/N=C/Cc1ccc(F)cc1 |  |
| inactive | inactive | C#CCN/N=C/Cc1ccc(OC)cc1 |  |
| inactive | inactive | C#CCN/N=C/Cc1cccc(OC)c1 |  |
| inactive | inactive | C#CCN/N=C/Cc1ccccc1OC |  |
| inactive | inactive | C#CCN/N=C/Cc1cccc(C(F)(F)F)c1 |  |
| inactive | inactive | C#CCN/N=C/Cc1ccccc1F |  |
| inactive | inactive | C#CCN/N=C/Cc1ccc(C)cc1 |  |
| inactive | inactive | C#CCN/N=C/Cc1cccc(C)c1 |  |
| inactive | inactive | C#CCN/N=C/Cc1cccc(F)c1 |  |
| inactive | inactive | C#CCN/N=C/Cc1ccccc1 | Activity (Rattus norvegicus [11]): Active; Activity (Rattus norvegicus [12]): 216% |
| inactive | inactive | C#CCN/N=C/Cc1ccccc1C |  |
| inactive | inactive | C#CCN/N=C/Cc1ccccc1C(F)(F)F |  |

— ChEMBL document CHEMBL1139405, “N-Propynyl analogs of beta-phenylethylidenehydrazines: synthesis and evaluation of effects on glycine, GABA, and monoamine oxidase” (Bioorg Med Chem, 2008)
